Activity calls are given as the source filed them. The calls are words filed in the database; no cut-off is given here.
Assays:
MDA-MB-435 [1] = experiment: Antimetastatic activity against human MDA-MB-435 cells harboring shRNA assessed as reduction in cell migration at 100 to 300 nM after 24 hrs […]; type: functional, cell-based; conditions: dose 100-300 nM
[2] = Toxicity in human PC-3 cells assessed as reduction in cell number after 48 hrs by Hoechst 33342 staining based assay
How it was run: (§1)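 4000 cells per well. Cells exposed 24 h after seeding to 6 concentrations ([…]) for 48 h. They were then fixed in cold 90% ethanol/5% acetic acid for 20 min and nuclei stained with Hoechst 33342. Plates imaged on a high-content reader. IC₅₀ calculated; normal diploid skin fibroblasts served as control cells.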

[3] = Toxicity in human MCF7 cells assessed as reduction in cell number after 48 hrs by Hoechst 33342 staining based assay; how it was run: as §1
[4] = biological target: Small conductance calcium-activated potassium channel protein 3 (Homo sapiens) (UniProt Q9UGI6); experiment: Inhibition of SK3 in human MDA-MB-435 cells harboring SK3 shRNA assessed as reduction in Ca2+ influx at 300 nM measured after 1 hr by Fura2-AM dye based fluorescence assay; type: cell-based
Small conductance calcium-activated potassium channel protein 3 (Homo sapiens), sequence (Q9UGI6 whole entry): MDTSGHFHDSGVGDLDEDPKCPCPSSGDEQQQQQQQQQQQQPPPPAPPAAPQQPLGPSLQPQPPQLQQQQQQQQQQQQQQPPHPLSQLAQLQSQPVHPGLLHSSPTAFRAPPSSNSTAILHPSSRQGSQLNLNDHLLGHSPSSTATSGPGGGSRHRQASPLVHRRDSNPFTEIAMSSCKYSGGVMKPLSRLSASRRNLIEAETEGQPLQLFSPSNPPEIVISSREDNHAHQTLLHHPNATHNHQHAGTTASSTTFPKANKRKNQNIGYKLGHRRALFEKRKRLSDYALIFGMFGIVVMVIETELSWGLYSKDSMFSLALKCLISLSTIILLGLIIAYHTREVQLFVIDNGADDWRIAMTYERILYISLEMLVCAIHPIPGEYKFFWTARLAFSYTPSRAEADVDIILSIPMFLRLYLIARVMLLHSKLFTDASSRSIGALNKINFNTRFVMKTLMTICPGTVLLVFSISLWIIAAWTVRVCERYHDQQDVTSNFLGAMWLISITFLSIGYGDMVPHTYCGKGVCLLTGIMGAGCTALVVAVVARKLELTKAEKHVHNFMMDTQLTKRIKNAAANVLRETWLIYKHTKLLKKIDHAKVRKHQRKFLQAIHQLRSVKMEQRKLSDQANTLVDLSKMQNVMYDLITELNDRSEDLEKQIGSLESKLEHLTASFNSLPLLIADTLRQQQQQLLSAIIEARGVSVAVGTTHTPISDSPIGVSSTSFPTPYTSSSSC
How it was run: (§2)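 Constitutive Ca²⁺ entry in MDA-MB-435s shRD or shSK3 cells, measured 48 h after transfection with 30 nM siOrai1 or siCTL. Cells were treated 1 h with compound and loaded with Fura2-AM for 45 min at 37 °C. They were then resuspended in Ca²⁺-free solution for 20 s before 2 mM CaCl₂ was added. Emission read at 510 nm with 340/380 nm excitation. Steady-state signal normalized to control. Three experiments in triplicate.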

MDA-MB-435 [5] = experiment: Toxicity in human MDA-MB-435 cells assessed as mortality at 10 uM measured after 24 hrs by MTT assay relative to control; type: cell-based; conditions: mda-mb-435, 24 h
How it was run: (§3)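 MTT viability assay: about 4 × 10⁴ MDA-MB-435s cells seeded in triplicate with the molecules (tested series 100 nM, 300 nM, 1 µM, 3 µM, 10 µM) and kept 24 h at 37 °C. Medium was then removed and cells incubated 45 min at 37 °C with tetrazolium salt, which viable cells reduce to formazan. Results given as % mortality.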

[6] = biological target: Small conductance calcium-activated potassium channel protein 3 (Homo sapiens) (UniProt Q9UGI6); experiment: Inhibition of SK3 (unknown origin) expressed in HEK293 cells assessed as reduction in channel current at 2 uM with 0 mV holding potential by patch clamp electrophysiological method; type: cell-based
How it was run: (§4)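 Patch clamp on HEK-293 cells stably expressing SK3 (lentiviral). Compound added acutely; DMSO/methanol was the vehicle, and runs with or without apamin. Ramp from −80 to +80 mV, holding at 0 mV, 500 ms ramps at 4 s intervals. Current analyzed at 0 mV to minimize chloride currents, followed as a time course. Pipette solution adjusted to pH 7.2 with KOH.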

[7] = biological target: Small conductance calcium-activated potassium channel protein 3 (Homo sapiens) (UniProt Q9UGI6); experiment: Inhibition of SK3 (unknown origin) expressed in HEK293 cells assessed as reduction in channel current at 2 uM with 0 mV holding potential measured within 10 secs by patch clamp electrophysiological method relative to control; type: cell-based; conditions: time 10.0 sec; how it was run: as §4
[8] = Toxicity in human MDA-MB-231 cells assessed as reduction in cell number after 48 hrs by Hoechst 33342 staining based assay; how it was run: as §1
MDA-MB-435 [9] = experiment: Effect on calcium influx in human MDA-MB-435 cells harboring siRNA and siOrai1 at 300 nM measured after 1 hr by Fura2-AM dye based fluorescence assay; type: functional, cell-based; how it was run: as §2
MDA-MB-435 [10] = experiment: Antimetastatic activity against human MDA-MB-435 cells assessed as reduction in cell migration at 100 to 300 nM after 24 hrs by crystal violet staining based assay relative to control; set-up: scale not given: the % may be the effect or the level left; conditions: dose 100-300 nM
MDA-MB-435 [11] = experiment: Toxicity in human MDA-MB-435 cells assessed as mortality at 1 uM measured after 24 hrs by MTT assay relative to control; type: cell-based; conditions: mda-mb-435, 24 h; how it was run: as §3
MDA-MB-435 [12] = experiment: Effect on calcium influx in human MDA-MB-435 cells harboring siRNA and siCTL at 300 nM measured after 1 hr by Fura2-AM dye based fluorescence assay; type: functional, cell-based; how it was run: as §2
[13] = Toxicity in human Huh-7 cells assessed as reduction in cell number after 48 hrs by Hoechst 33342 staining based assay; how it was run: as §1
[14] = Toxicity in human skin fibroblasts assessed as reduction in cell number after 48 hrs by Hoechst 33342 staining based assay; type: tissue-based, Fibroblast; how it was run: as §1
[15] = biological target: Small conductance calcium-activated potassium channel protein 3 (Homo sapiens) (UniProt Q9UGI6); experiment: Inhibition of SK3 (unknown origin) expressed in HEK293 cells assessed as reduction in channel current at 2 uM with 0 mV holding potential in presence of -apamin by patch clamp electrophysiological method; type: cell-based; how it was run: as §4
[16] = biological target: ORAI1/STIM1 (Homo sapiens) (UniProt Q96D31+Q13586); experiment: Inhibition of STIM1/Orai1 (unknown origin) expressed in HEK293 cells assessed as reduction in Ca2+-release activated Ca2+ entry current at 2 uM by whole cell patch clamp electrophysiological method; type: cell-based
ORAI1/STIM1 (Homo sapiens), sequence (Q13586 23-685 partner limits assumed): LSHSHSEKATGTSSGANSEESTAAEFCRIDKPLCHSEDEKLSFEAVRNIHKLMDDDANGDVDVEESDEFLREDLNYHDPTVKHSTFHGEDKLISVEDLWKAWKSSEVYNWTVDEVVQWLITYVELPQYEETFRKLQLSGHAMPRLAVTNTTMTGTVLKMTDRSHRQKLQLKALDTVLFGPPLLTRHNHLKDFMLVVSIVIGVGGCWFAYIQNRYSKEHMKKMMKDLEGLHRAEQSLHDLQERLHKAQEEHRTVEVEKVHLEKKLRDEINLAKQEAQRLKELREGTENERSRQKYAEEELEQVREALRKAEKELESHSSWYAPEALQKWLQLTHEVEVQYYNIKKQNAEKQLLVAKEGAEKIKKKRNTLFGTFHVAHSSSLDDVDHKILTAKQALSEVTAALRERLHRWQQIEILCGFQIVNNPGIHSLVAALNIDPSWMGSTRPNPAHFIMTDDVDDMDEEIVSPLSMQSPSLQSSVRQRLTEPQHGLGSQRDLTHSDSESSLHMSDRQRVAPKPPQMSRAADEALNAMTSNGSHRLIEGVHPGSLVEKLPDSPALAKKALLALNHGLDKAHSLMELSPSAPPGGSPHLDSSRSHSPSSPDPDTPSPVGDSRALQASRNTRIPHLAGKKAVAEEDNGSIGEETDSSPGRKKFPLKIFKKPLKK
ORAI1/STIM1 (Homo sapiens), sequence (Q96D31 whole entry): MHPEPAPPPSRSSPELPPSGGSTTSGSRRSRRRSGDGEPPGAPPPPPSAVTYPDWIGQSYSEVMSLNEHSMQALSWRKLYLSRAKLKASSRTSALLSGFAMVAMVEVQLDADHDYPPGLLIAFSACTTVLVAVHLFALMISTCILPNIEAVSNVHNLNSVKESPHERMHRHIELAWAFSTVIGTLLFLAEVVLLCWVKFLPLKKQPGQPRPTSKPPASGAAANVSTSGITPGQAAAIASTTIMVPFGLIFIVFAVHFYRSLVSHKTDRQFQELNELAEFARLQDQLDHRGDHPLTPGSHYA

[17] = Toxicity in human NCI-H727 cells assessed as reduction in cell number after 48 hrs by Hoechst 33342 staining based assay; how it was run: as §1
[18] = Toxicity in human HCT-116 cells assessed as reduction in cell number after 48 hrs by Hoechst 33342 staining based assay; how it was run: as §1
MDA-MB-435 [19] = experiment: Antimetastatic activity against human MDA-MB-435 cells assessed as reduction in cell migration at 1 uM after 24 hrs by […] relative to control; type: functional; set-up: scale not given: the % may be the effect or the level left
MDA-MB-435 [20] = experiment: Inhibition of SK3/Orai1 in human MDA-MB-435 cells harboring SK3 shRNA assessed as reduction in Ca2+ influx at 300 nM measured after 1 hr by Fura2-AM dye based fluorescence assay relative to control; type: cell-based; how it was run: as §2
[21] = Toxicity in human Caco-2 cells assessed as reduction in cell number after 48 hrs by Hoechst 33342 staining based assay; how it was run: as §1
MDA-MB-435 [22] = experiment: Toxicity in human MDA-MB-435 cells assessed as mortality at 3 uM measured after 24 hrs by MTT assay relative to control; type: cell-based; conditions: mda-mb-435, 24 h; how it was run: as §3

Row | Structure (SMILES) | IC50 at 48 h [2] | IC50 at 48 h [3] | mortality (MDA-MB-435 [5]) | IC50 at 48 h [8] | mortality (MDA-MB-435 [11]) | IC50 at 48 h [13] | IC50 at 48 h [14] | IC50 at 48 h [17] | IC50 at 48 h [18] | IC50 at 48 h [21] | mortality (MDA-MB-435 [22]) | further results
1 | CCCCCCCCCCCCCCCCC[C@H](O)C[C@@H]1C=CCCN1C | > 25 µM | > 25 µM | 0% | > 25 µM | 0% | > 25 µM | > 25 µM | > 25 µM | > 25 µM | 16 µM | – | Activity (MDA-MB-435 [1]): inactive; inhibition [4]: inactive; inhibition [6]: 90%; inhibition [7]: 50%; Activity (MDA-MB-435 [9]): inactive; Activity (MDA-MB-435 [10]): <=60%; Activity (MDA-MB-435 [12]): inactive; inhibition [15]: Active; inhibition [16]: inactive; Activity (MDA-MB-435 [19]): <=60%; inhibition (MDA-MB-435 [20]): < 40%
2 | CCCCCCCCCCCCCCCCCC(Cc1cccc[n+]1C)OC.Cc1ccc(S(=O)(=O)[O-])cc1 (configuration not stated) | – | – | 80% | – | 30% | – | – | – | – | – | – | –
3 | CCCCCCCCCCCCCCCCCCCC(Cc1ccccn1)OC (configuration not stated) | – | – | – | – | 20% | – | – | – | – | – | 20% | –
4 | CCCCCCCCCCCCCCCCC[C@@H](O)C[C@@H]1C=CCCN1C | > 25 µM | > 25 µM | 80% | > 25 µM | 0% | > 25 µM | > 25 µM | > 25 µM | > 25 µM | 21 µM | – | –
5 | CCCCCCCCCCCCCCCCCCC[C@H](O)C[C@@H]1C=CCCN1C | > 25 µM | > 25 µM | – | > 25 µM | 30% | > 25 µM | > 25 µM | > 25 µM | > 25 µM | 14 µM | 30% | –
6 | CCCCCCCCCCCCCCCCCCC[C@H](C[C@@H]1C=CCCN1C)OC(C)=O | > 25 µM | > 25 µM | 20% | > 25 µM | 0% | > 25 µM | > 25 µM | > 25 µM | > 25 µM | 17 µM | – | –
7 | CCCCCCCC/C=C\CCCCCCCC(Cc1ccccn1)OC (configuration not stated) | – | – | – | – | 20% | – | – | – | – | – | 25% | –
8 | CCCCCCCC/C=C\CCCCCCC[C@H](O)C[C@@H]1C=CCCN1C | 19 µM | 18 µM | – | 14 µM | 30% | 24 µM | 25 µM | > 25 µM | 15 µM | 6 µM | 40% | –
9 | CCCCCCCCCCCCCCCCCCCC(O)Cc1ccccn1 (configuration not stated) | – | – | – | – | 20% | – | – | – | – | – | 20% | –
10 | CCCCCCCC/C=C\CCCCCCCC(O)Cc1ccccn1 (configuration not stated) | – | – | – | – | 20% | – | – | – | – | – | 25% | –
11 | CCCCCCCCCCCCCCCCCC(Cc1ccccn1)OC (configuration not stated) | – | – | 0% | – | 0% | – | – | – | – | – | – | –
12 | CCCCCCCCCCCCCCCCCCC[C@@H](O)C[C@@H]1C=CCCN1C | > 25 µM | > 25 µM | – | > 25 µM | 20% | > 25 µM | > 25 µM | > 25 µM | > 25 µM | > 25 µM | 30% | –
13 | CCCCCCCC/C=C\CCCCCCC[C@@H](O)C[C@@H]1C=CCCN1C | 7 µM | 10 µM | – | 8 µM | 30% | 10 µM | 9 µM | 9 µM | 10 µM | 8 µM | 80% | –
14 | CCCCCCCCCCCCCCCCCC(O)Cc1ccccn1 (configuration not stated) | – | – | 0% | – | 0% | – | – | – | – | – | – | –
15 | CCCCCCCCCCCCCCCCC[C@@H](O)C[C@@H]1CCCCN1C | – | – | 35% | – | 0% | – | – | – | – | – | – | –
16 | COc1cccc2c1C(=O)c1c(O)c3c(c(O)c1C2=O)C[C@@](O)(C(=O)CO)C[C@@H]3O[C@H]1C[C@H](N)[C@H](O)[C@H](C)O1 [DOXORUBICIN] | 0.12 µM | – | – | – | – | – | 0.03 µM | 0.66 µM | 0.12 µM | 0.17 µM | – | –
17 | CCCCCCCCCCCCCCCCC[C@@H](C[C@@H]1C=CCCN1C)OC(C)=O | 26 µM | > 25 µM | 20% | 22 µM | 0% | > 25 µM | 24 µM | > 25 µM | 24 µM | 9 µM | – | –
18 | CCCCCCCCCCCCCCCCC[C@H](C[C@@H]1C=CCCN1C)OC(C)=O | 15 µM | 19 µM | 70% | 21 µM | 5% | 22 µM | 18 µM | > 25 µM | 16 µM | 9 µM | – | –
